Laboratory results taken from ChEMBL document CHEMBL3044834, “Novel protoporphyrinogen oxidase inhibitors: 3H-pyrazolo[3,4-d][1,2,3]triazin-4-one derivatives” (J Agric Food Chem, 2008).

Tests used:
Assay type in all cases: functional
Digitaria sanguinalis [1] = test: Herbicidal activity against Digitaria sanguinalis (hairy crabgrass) assessed as inhibition of fresh weed plant weight at 1500 g/ha using post-emergence treatment protocol
Summary of the method: (§1)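 Test compounds made up as emulsions by dissolving in 100 µL N,N-dimethylformamide, then adding a little Tween 20 and water. For post-emergence, weed seedlings at one leaf and one stem were sprayed at the same rates as the pre-emergence test. Fresh weight was recorded 15 days after treatment and expressed as percent inhibition versus controls. All treatments were run in triplicate.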

[2] = test system: Brassica rapa subsp. oleifera; test: Herbicidal activity against Brassica rapa subsp. oleifera assessed as inhibition of fresh weed plant weight at 187.5 g/ha using post-emergence treatment protocol; summary of the method: as §1
Echinochloa crus-galli [3] = test: Herbicidal activity against Echinochloa crus-galli (barnyard grass) assessed as inhibition of fresh weed plant weight at 375 g/ha using pre-emergence treatment protocol; summary of the method: as §1
Amaranthus retroflexus [4] = test: Herbicidal activity against Amaranthus retroflexus assessed as inhibition of fresh weed plant weight at 375 g/ha using post-emergence treatment protocol; summary of the method: as §1
Amaranthus retroflexus [5] = test: Herbicidal activity against Amaranthus retroflexus assessed as inhibition of fresh weed plant weight at 750 g/ha using pre-emergence treatment protocol; summary of the method: as §1
Echinochloa crus-galli [6] = test: Herbicidal activity against Echinochloa crus-galli (barnyard grass) assessed as inhibition of fresh weed plant weight at 187.5 g/ha using post-emergence treatment protocol; summary of the method: as §1
Digitaria sanguinalis [7] = test: Herbicidal activity against Digitaria sanguinalis (hairy crabgrass) assessed as inhibition of fresh weed plant weight at 375 g/ha using pre-emergence treatment protocol
[8] = test system: Brassica rapa subsp. oleifera; test: Herbicidal activity against Brassica rapa subsp. oleifera assessed as inhibition of fresh weed plant weight at 375 g/ha using pre-emergence treatment protocol
Amaranthus retroflexus [9] = test: Herbicidal activity against Amaranthus retroflexus assessed as inhibition of fresh weed plant weight at 187.5 g/ha using pre-emergence treatment protocol
Digitaria sanguinalis [10] = test: Herbicidal activity against Digitaria sanguinalis (hairy crabgrass) assessed as inhibition of fresh weed plant weight at 375 g/ha using post-emergence treatment protocol; summary of the method: as §1
[11] = test system: Brassica rapa subsp. oleifera; test: Herbicidal activity against Brassica rapa subsp. oleifera assessed as inhibition of fresh weed plant weight at 750 g/ha using post-emergence treatment protocol; summary of the method: as §1
Digitaria sanguinalis [12] = test: Herbicidal activity against Digitaria sanguinalis (hairy crabgrass) assessed as inhibition of fresh weed plant weight at 187.5 g/ha using pre-emergence treatment protocol
Echinochloa crus-galli [13] = test: Herbicidal activity against Echinochloa crus-galli (barnyard grass) assessed as inhibition of fresh weed plant weight at 1500 g/ha using pre-emergence treatment protocol
Echinochloa crus-galli [14] = test: Herbicidal activity against Echinochloa crus-galli (barnyard grass) assessed as inhibition of fresh weed plant weight at 187.5 g/ha using pre-emergence treatment protocol; summary of the method: as §1
Echinochloa crus-galli [15] = test: Herbicidal activity against Echinochloa crus-galli (barnyard grass) assessed as inhibition of fresh weed plant weight at 750 g/ha using pre-emergence treatment protocol
Amaranthus retroflexus [16] = test: Herbicidal activity against Amaranthus retroflexus assessed as inhibition of fresh weed plant weight at 750 g/ha using post-emergence treatment protocol; summary of the method: as §1
Echinochloa crus-galli [17] = test: Herbicidal activity against Echinochloa crus-galli (barnyard grass) assessed as inhibition of fresh weed plant weight at 750 g/ha using post-emergence treatment protocol; summary of the method: as §1
Echinochloa crus-galli [18] = test: Herbicidal activity against Echinochloa crus-galli (barnyard grass) assessed as inhibition of fresh weed plant weight at 375 g/ha using post-emergence treatment protocol; summary of the method: as §1
[19] = test system: Brassica rapa subsp. oleifera; test: Herbicidal activity against Brassica rapa subsp. oleifera assessed as inhibition of fresh weed plant weight at 1500 g/ha using pre-emergence treatment protocol
Amaranthus retroflexus [20] = test: Herbicidal activity against Amaranthus retroflexus assessed as inhibition of fresh weed plant weight at 1500 g/ha using post-emergence treatment protocol; summary of the method: as §1
[21] = test system: Brassica rapa subsp. oleifera; test: Herbicidal activity against Brassica rapa subsp. oleifera assessed as inhibition of fresh weed plant weight at 187.5 g/ha using pre-emergence treatment protocol
[22] = test system: Brassica rapa subsp. oleifera; test: Herbicidal activity against Brassica rapa subsp. oleifera assessed as inhibition of fresh weed plant weight at 375 g/ha using post-emergence treatment protocol; summary of the method: as §1
Amaranthus retroflexus [23] = test: Herbicidal activity against Amaranthus retroflexus assessed as inhibition of fresh weed plant weight at 1500 g/ha using pre-emergence treatment protocol
Digitaria sanguinalis [24] = test: Herbicidal activity against Digitaria sanguinalis (hairy crabgrass) assessed as inhibition of fresh weed plant weight at 750 g/ha using pre-emergence treatment protocol
Amaranthus retroflexus [25] = test: Herbicidal activity against Amaranthus retroflexus assessed as inhibition of fresh weed plant weight at 375 g/ha using pre-emergence treatment protocol
[26] = test system: Brassica rapa subsp. oleifera; test: Herbicidal activity against Brassica rapa subsp. oleifera assessed as inhibition of fresh weed plant weight at 750 g/ha using pre-emergence treatment protocol
Amaranthus retroflexus [27] = test: Herbicidal activity against Amaranthus retroflexus assessed as inhibition of fresh weed plant weight at 187.5 g/ha using post-emergence treatment protocol; summary of the method: as §1
Digitaria sanguinalis [28] = test: Herbicidal activity against Digitaria sanguinalis (hairy crabgrass) assessed as inhibition of fresh weed plant weight at 1500 g/ha using pre-emergence treatment protocol
Digitaria sanguinalis [29] = test: Herbicidal activity against Digitaria sanguinalis (hairy crabgrass) assessed as inhibition of fresh weed plant weight at 750 g/ha using post-emergence treatment protocol; summary of the method: as §1
Echinochloa crus-galli [30] = test: Herbicidal activity against Echinochloa crus-galli (barnyard grass) assessed as inhibition of fresh weed plant weight at 1500 g/ha using post-emergence treatment protocol; summary of the method: as §1
Digitaria sanguinalis [31] = test: Herbicidal activity against Digitaria sanguinalis (hairy crabgrass) assessed as inhibition of fresh weed plant weight at 187.5 g/ha using post-emergence treatment protocol; summary of the method: as §1
[32] = test system: Brassica rapa subsp. oleifera; test: Herbicidal activity against Brassica rapa subsp. oleifera assessed as inhibition of fresh weed plant weight at 1500 g/ha using post-emergence treatment protocol; summary of the method: as §1

Compound	inhibition at 1500 g/ha (Digitaria sanguinalis [1])	inhibition at 187.5 g/ha [2]	inhibition at 375 g/ha (Echinochloa crus-galli [3])	inhibition at 375 g/ha (Amaranthus retroflexus [4])	inhibition at 750 g/ha (Amaranthus retroflexus [5])	inhibition at 187.5 g/ha (Echinochloa crus-galli [6])	inhibition at 375 g/ha (Digitaria sanguinalis [7])	inhibition at 375 g/ha [8]	inhibition at 187.5 g/ha (Amaranthus retroflexus [9])	inhibition at 375 g/ha (Digitaria sanguinalis [10])	inhibition at 750 g/ha [11]	inhibition at 187.5 g/ha (Digitaria sanguinalis [12])	inhibition at 1500 g/ha (Echinochloa crus-galli [13])	inhibition at 187.5 g/ha (Echinochloa crus-galli [14])	inhibition at 750 g/ha (Echinochloa crus-galli [15])	inhibition at 750 g/ha (Amaranthus retroflexus [16])	inhibition at 750 g/ha (Echinochloa crus-galli [17])	inhibition at 375 g/ha (Echinochloa crus-galli [18])	inhibition at 1500 g/ha [19]	inhibition at 1500 g/ha (Amaranthus retroflexus [20])	other results
C#CCN1C(=O)COc2cc(F)c(-n3nnc4c(cnn4CCC)c3=O)cc21	33.9%	35.4%	80.1%	41.5%	100%	0.5%	91.3%	67.9%	37.7%	5.6%	70.3%	80.4%	95.4%	43.7%	87%	87.8%	61%	19%	98.1%	99.6%	inhibition at 187.5 g/ha [21]: 63.4%; inhibition at 375 g/ha [22]: 64.6%; inhibition at 1500 g/ha (Amaranthus retroflexus [23]): 100%; inhibition at 750 g/ha (Digitaria sanguinalis [24]): 93.5%; inhibition at 375 g/ha (Amaranthus retroflexus [25]): 73.8%; inhibition at 750 g/ha [26]: 82.1%; inhibition at 187.5 g/ha (Amaranthus retroflexus [27]): 14.6%; inhibition at 1500 g/ha (Digitaria sanguinalis [28]): 100%; inhibition at 750 g/ha (Digitaria sanguinalis [29]): 16.7%; inhibition at 1500 g/ha (Echinochloa crus-galli [30]): 91.5%; inhibition at 187.5 g/ha (Digitaria sanguinalis [31]): 0%; inhibition at 1500 g/ha [32]: 90.7%
C#CCOc1cc(-n2nnc3nn(CC=C)cc3c2=O)c(F)cc1Cl	36.1%	2.9%	0%	100%	93.4%	0%	6.5%	25.4%	41%	8.3%	36.6%	2.2%	40.9%	0%	19.5%	100%	9.3%	0.5%	65.8%	100%	inhibition at 187.5 g/ha [21]: 16.4%; inhibition at 375 g/ha [22]: 18.9%; inhibition at 1500 g/ha (Amaranthus retroflexus [23]): 100%; inhibition at 750 g/ha (Digitaria sanguinalis [24]): 47.8%; inhibition at 375 g/ha (Amaranthus retroflexus [25]): 90.2%; inhibition at 750 g/ha [26]: 37.3%; inhibition at 187.5 g/ha (Amaranthus retroflexus [27]): 22%; inhibition at 1500 g/ha (Digitaria sanguinalis [28]): 79.6%; inhibition at 750 g/ha (Digitaria sanguinalis [29]): 13.9%; inhibition at 1500 g/ha (Echinochloa crus-galli [30]): 20.3%; inhibition at 187.5 g/ha (Digitaria sanguinalis [31]): 0%; inhibition at 1500 g/ha [32]: 70.3%
